Experimental data: ChEMBL document CHEMBL1671684, “In vitro resistance profile of the hepatitis C virus NS3/4A protease inhibitor TMC435” (Antimicrob Agents Chemother, 2010)

Each molecule was assayed on Hepatitis C virus (assay: Antiviral activity against Hepatitis C virus subtype 1b expressing NS3 D168I mutant infected in HuH7 cells after 48 hrs by luciferase reporter assay). Details: genotype 1b, Huh-7, 48 h.
Assay type: functional, organism-based, Hepacivirus hominis
How it was run: (§1)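 Genotype 1b con1 subgenomic bicistronic replicon (clone ET) with luciferase reporter and adaptive mutations E1202G, T1280I, K1846T, carrying site-directed NS3 single or double mutations. 10 μg wild-type or mutant replicon RNA electroporated into Huh7-lunet cells, seeded 4,000 cells/well over a nine-point inhibitor dilution series, 48 h at 37°C, 5% CO2, then luminescence read. EC50 taken as median of individual experiments; fold change relative to parental replicon EC50.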

| Compound | EC50 [µM] |
| --- | --- |
| COc1ccc2c(O[C@@H]3C[C@H]4C(=O)N[C@]5(C(=O)NS(=O)(=O)C6CC6)C[C@H]5/C=C\CCCCN(C)C(=O)[C@@H]4C3)cc(-c3nc(C(C)C)cs3)nc2c1C [SIMEPREVIR] | 23.2 |

What follows are molecules tested on Hepatitis C virus (assay: Antiviral activity against Hepatitis C virus subtype 1b expressing NS3 F43S and D168E mutant infected in HuH7 cells after 48 hrs by luciferase reporter assay). Details: genotype 1b, Huh-7, 48 h.
Assay type: functional, organism-based, Hepacivirus hominis
How it was run: as §1

| Compound | EC50 [µM] |
| --- | --- |
| COc1ccc2c(O[C@@H]3C[C@H]4C(=O)N[C@]5(C(=O)NS(=O)(=O)C6CC6)C[C@H]5/C=C\CCCCN(C)C(=O)[C@@H]4C3)cc(-c3nc(C(C)C)cs3)nc2c1C [SIMEPREVIR] | 3.61 |

These molecules were tested on Hepatitis C virus (assay: Antiviral activity against Hepatitis C virus subtype 1b expressing NS3 Q80R and D168E mutant infected in HuH7 cells after 48 hrs by luciferase reporter assay). Details: genotype 1b, Huh-7, 48 h.
Assay type: functional, organism-based, Hepacivirus hominis
How it was run: as §1

| Compound | EC50 [µM] |
| --- | --- |
| COc1ccc2c(O[C@@H]3C[C@H]4C(=O)N[C@]5(C(=O)NS(=O)(=O)C6CC6)C[C@H]5/C=C\CCCCN(C)C(=O)[C@@H]4C3)cc(-c3nc(C(C)C)cs3)nc2c1C [SIMEPREVIR] | 5.9 |

These molecules were tested on Hepatitis C virus (assay: Antiviral activity against Hepatitis C virus subtype 1b expressing NS3 Q80R and D168A mutant infected in HuH7 cells after 48 hrs by luciferase reporter assay). Details: genotype 1b, Huh-7, 48 h.
Assay type: functional, organism-based, Hepacivirus hominis
How it was run: as §1

| Compound | EC50 [µM] |
| --- | --- |
| COc1ccc2c(O[C@@H]3C[C@H]4C(=O)N[C@]5(C(=O)NS(=O)(=O)C6CC6)C[C@H]5/C=C\CCCCN(C)C(=O)[C@@H]4C3)cc(-c3nc(C(C)C)cs3)nc2c1C [SIMEPREVIR] | 16.9 |

These molecules were tested on Hepatitis C virus (assay: Ratio of EC50 for Hepatitis C virus subtype 1b expressing NS3 V36 M mutant to EC50 for Hepatitis C virus subtype 1b expressing WT NS3 infected in HuH7 cells after 48 hrs by luciferase reporter assay). Details: not given.
Assay type: functional, Hepacivirus hominis, genotype 1b, Huh-7
How it was run: (§2)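 Transient replicon assay: site-directed single or multiple NS3 mutations engineered into genotype 1b (con1, clone ET) subgenomic bicistronic replicon with luciferase reporter and adaptive mutations E1202G, T1280I, K1846T. Huh7-lunet cells electroporated with 10 μg wild-type or mutant replicon RNA, seeded 4,000 cells/well with nine-point inhibitor dilution; 48 h, 37°C, 5% CO2; luminescence read-out. EC50 as median of individual experiments; fold change versus parental replicon EC50.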

| Compound | Ratio EC50 |
| --- | --- |
| COc1ccc2c(O[C@@H]3C[C@H]4C(=O)N[C@]5(C(=O)NS(=O)(=O)C6CC6)C[C@H]5/C=C\CCCCN(C)C(=O)[C@@H]4C3)cc(-c3nc(C(C)C)cs3)nc2c1C [SIMEPREVIR] | 2 |

Each molecule was assayed on Hepatitis C virus (assay: Ratio of EC50 for Hepatitis C virus subtype 1b expressing NS3 F43S mutant to EC50 for Hepatitis C virus subtype 1b expressing WT NS3 infected in HuH7 cells after 48 hrs by luciferase reporter assay). Details: not given.
Assay type: functional, Hepacivirus hominis, genotype 1b, Huh-7
How it was run: as §2

| Compound | Ratio EC50 |
| --- | --- |
| COc1ccc2c(O[C@@H]3C[C@H]4C(=O)N[C@]5(C(=O)NS(=O)(=O)C6CC6)C[C@H]5/C=C\CCCCN(C)C(=O)[C@@H]4C3)cc(-c3nc(C(C)C)cs3)nc2c1C [SIMEPREVIR] | 12 |

These molecules were tested on Hepatitis C virus (assay: Ratio of EC50 for Hepatitis C virus subtype 1b expressing NS3 F43I mutant to EC50 for Hepatitis C virus subtype 1b expressing WT NS3 infected in HuH7 cells after 48 hrs by luciferase reporter assay). Details: not given.
Assay type: functional, Hepacivirus hominis, genotype 1b, Huh-7
How it was run: as §2

| Compound | Ratio EC50 |
| --- | --- |
| COc1ccc2c(O[C@@H]3C[C@H]4C(=O)N[C@]5(C(=O)NS(=O)(=O)C6CC6)C[C@H]5/C=C\CCCCN(C)C(=O)[C@@H]4C3)cc(-c3nc(C(C)C)cs3)nc2c1C [SIMEPREVIR] | 89 |

What follows are molecules tested on Hepatitis C virus (assay: Ratio of EC50 for Hepatitis C virus subtype 1b expressing NS3 F43V mutant to EC50 for Hepatitis C virus subtype 1b expressing WT NS3 infected in HuH7 cells after 48 hrs by luciferase reporter assay). Details: not given.
Assay type: functional, Hepacivirus hominis, genotype 1b, Huh-7
How it was run: as §2

| Compound | Ratio EC50 |
| --- | --- |
| COc1ccc2c(O[C@@H]3C[C@H]4C(=O)N[C@]5(C(=O)NS(=O)(=O)C6CC6)C[C@H]5/C=C\CCCCN(C)C(=O)[C@@H]4C3)cc(-c3nc(C(C)C)cs3)nc2c1C [SIMEPREVIR] | 99 |

The molecules below were run on Hepatitis C virus (assay: Ratio of EC50 for Hepatitis C virus subtype 1b expressing NS3 Q80L mutant to EC50 for Hepatitis C virus subtype 1b expressing WT NS3 infected in HuH7 cells after 48 hrs by luciferase reporter assay). Details: not given.
Assay type: functional, Hepacivirus hominis, genotype 1b, Huh-7
How it was run: as §2

| Compound | Ratio EC50 |
| --- | --- |
| COc1ccc2c(O[C@@H]3C[C@H]4C(=O)N[C@]5(C(=O)NS(=O)(=O)C6CC6)C[C@H]5/C=C\CCCCN(C)C(=O)[C@@H]4C3)cc(-c3nc(C(C)C)cs3)nc2c1C [SIMEPREVIR] | 2.1 |

What follows are molecules tested on Hepatitis C virus (assay: Ratio of EC50 for Hepatitis C virus subtype 1b expressing NS3 R155M mutant to EC50 for Hepatitis C virus subtype 1b expressing WT NS3 infected in HuH7 cells after 48 hrs by luciferase reporter assay). Details: not given.
Assay type: functional, Hepacivirus hominis, genotype 1b, Huh-7
How it was run: as §2

| Compound | Ratio EC50 |
| --- | --- |
| COc1ccc2c(O[C@@H]3C[C@H]4C(=O)N[C@]5(C(=O)NS(=O)(=O)C6CC6)C[C@H]5/C=C\CCCCN(C)C(=O)[C@@H]4C3)cc(-c3nc(C(C)C)cs3)nc2c1C [SIMEPREVIR] | 0.4 |

What follows are molecules tested on Hepatitis C virus (assay: Ratio of EC50 for Hepatitis C virus subtype 1b expressing NS3 R155T mutant to EC50 for Hepatitis C virus subtype 1b expressing WT NS3 infected in HuH7 cells after 48 hrs by luciferase reporter assay). Details: not given.
Assay type: functional, Hepacivirus hominis, genotype 1b, Huh-7
How it was run: as §2

| Compound | Ratio EC50 |
| --- | --- |
| COc1ccc2c(O[C@@H]3C[C@H]4C(=O)N[C@]5(C(=O)NS(=O)(=O)C6CC6)C[C@H]5/C=C\CCCCN(C)C(=O)[C@@H]4C3)cc(-c3nc(C(C)C)cs3)nc2c1C [SIMEPREVIR] | 24 |

The molecules below were run on Hepatitis C virus (assay: Ratio of EC50 for Hepatitis C virus subtype 1b expressing NS3 R155G mutant to EC50 for Hepatitis C virus subtype 1b expressing WT NS3 infected in HuH7 cells after 48 hrs by luciferase reporter assay). Details: not given.
Assay type: functional, Hepacivirus hominis, genotype 1b, Huh-7
How it was run: as §2

| Compound | Ratio EC50 |
| --- | --- |
| COc1ccc2c(O[C@@H]3C[C@H]4C(=O)N[C@]5(C(=O)NS(=O)(=O)C6CC6)C[C@H]5/C=C\CCCCN(C)C(=O)[C@@H]4C3)cc(-c3nc(C(C)C)cs3)nc2c1C [SIMEPREVIR] | 20 |

These molecules were tested on Hepatitis C virus (assay: Ratio of EC50 for Hepatitis C virus subtype 1b expressing NS3 D168N mutant to EC50 for Hepatitis C virus subtype 1b expressing WT NS3 infected in HuH7 cells after 48 hrs by luciferase reporter assay). Details: not given.
Assay type: functional, Hepacivirus hominis, genotype 1b, Huh-7
How it was run: as §2

| Compound | Ratio EC50 |
| --- | --- |
| COc1ccc2c(O[C@@H]3C[C@H]4C(=O)N[C@]5(C(=O)NS(=O)(=O)C6CC6)C[C@H]5/C=C\CCCCN(C)C(=O)[C@@H]4C3)cc(-c3nc(C(C)C)cs3)nc2c1C [SIMEPREVIR] | 6.6 |

The molecules below were run on Hepatitis C virus (assay: Ratio of EC50 for Hepatitis C virus subtype 1b expressing NS3 D168E mutant to EC50 for Hepatitis C virus subtype 1b expressing WT NS3 infected in HuH7 cells after 48 hrs by luciferase reporter assay). Details: not given.
Assay type: functional, Hepacivirus hominis, genotype 1b, Huh-7
How it was run: as §2

| Compound | Ratio EC50 |
| --- | --- |
| COc1ccc2c(O[C@@H]3C[C@H]4C(=O)N[C@]5(C(=O)NS(=O)(=O)C6CC6)C[C@H]5/C=C\CCCCN(C)C(=O)[C@@H]4C3)cc(-c3nc(C(C)C)cs3)nc2c1C [SIMEPREVIR] | 40 |

Each molecule was assayed on Hepatitis C virus (assay: Ratio of EC50 for Hepatitis C virus subtype 1b expressing NS3 F43S and D168E mutant to EC50 for Hepatitis C virus subtype 1b expressing WT NS3 infected in HuH7 cells after 48 hrs by luciferase reporter assay). Details: not given.
Assay type: functional, Hepacivirus hominis, genotype 1b, Huh-7
How it was run: as §2

| Compound | Ratio EC50 |
| --- | --- |
| COc1ccc2c(O[C@@H]3C[C@H]4C(=O)N[C@]5(C(=O)NS(=O)(=O)C6CC6)C[C@H]5/C=C\CCCCN(C)C(=O)[C@@H]4C3)cc(-c3nc(C(C)C)cs3)nc2c1C [SIMEPREVIR] | 694 |
